Converted amounts (≈) assume the structure as drawn.
Tests used:
Staphylococcus aureus [1] = experiment: Antibacterial activity against methicillin-resistant Staphylococcus aureus NRS384 USA300 after 18 to 20 hrs by broth microdilution assay; type: functional
Outline: (§1)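 Broth microdilution per CLSI. Strains grown aerobically overnight on tryptone soy agar at 37 °C, adjusted to 0.5 McFarland, then diluted in cation-adjusted Mueller-Hinton broth to about 5 × 10^5 CFU/mL. Compounds (10 mg/mL DMSO stocks) serially diluted. Incubated aerobically at 37 °C for 18-20 h. MIC is the lowest concentration with no visible growth.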

[2] = system: Staphylococcus epidermidis; experiment: Antibacterial activity against methicillin-resistant Staphylococcus epidermidis NRS101 after 18 to 20 hrs by CLSI-based broth microdilution assay; type: functional; outline: as §1
Staphylococcus aureus [3] = experiment: Antibacterial activity against methicilline-sensitive Staphylococcus aureus NRS-107 after 18 to 20 hrs by CLSI-based broth microdilution assay; type: functional; outline: as §1
Staphylococcus aureus [4] = experiment: Bactericidal activity against methicilline-resistant Staphylococcus aureus NRS386 USA700 incubated for 18 to 20 hrs followed by replating on tryptic soy agar plate and further incubated for 18 to 24 hrs by CLSI-based broth microdilution assay; type: functional
Outline: (§2)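 MBC: after the broth microdilution MIC (CAMHB, ~5 × 10^5 CFU/mL, 37 °C, 18-20 h), 4 µL from wells without growth plated onto tryptic soy agar. Plates incubated 37 °C for 18-20 h. MBC is the lowest concentration giving 99.9% reduction in growth.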

Staphylococcus aureus [5] = experiment: Antibacterial activity against methicilline-resistant Staphylococcus aureus NRS123 USA400 after 18 to 20 hrs by CLSI-based broth microdilution assay; type: functional; outline: as §1
Staphylococcus aureus [6] = experiment: Antibacterial activity against vancomycin-resistant Staphylococcus aureus 10 after 18 to 20 hrs by CLSI-based broth microdilution assay; type: functional; outline: as §1
Enterococcus faecalis = experiment: Bactericidal activity against vancomycin-resistant Enterococcus faecalis ATCC 51299 incubated for 18 to 20 hrs followed by replating on tryptic soy agar plate and further incubated for 18 to 24 hrs by CLSI-based broth microdilution assay; type: functional; outline: as §2
Enterococcus faecium [7] = experiment: Bactericidal activity against vancomycin-resistant Enterococcus faecium ATCC 700221 incubated for 18 to 20 hrs followed by replating on tryptic soy agar plate and further incubated for 18 to 24 hrs by CLSI-based broth microdilution assay; type: functional; outline: as §2
Staphylococcus aureus [8] = experiment: Bactericidal activity against methicilline-sensitive Staphylococcus aureus NRS-107 incubated for 18 to 20 hrs followed by replating on tryptic soy agar plate and further incubated for 18 to 24 hrs by CLSI-based broth microdilution assay; type: functional; outline: as §2
Streptococcus pneumoniae [9] = experiment: Bactericidal activity against cephalosporin-resistant Streptococcus pneumoniae ATCC 51916 incubated for 18 to 20 hrs followed by replating on tryptic soy agar plate and further incubated for 18 to 24 hrs by CLSI-based broth microdilution assay; type: functional; outline: as §2
Staphylococcus aureus [10] = experiment: Bactericidal activity against vancomycin-resistant Staphylococcus aureus 12 incubated for 18 to 20 hrs followed by replating on tryptic soy agar plate and further incubated for 18 to 24 hrs by CLSI-based broth microdilution assay; type: functional; outline: as §2
Staphylococcus aureus [11] = experiment: Bactericidal activity against Staphylococcus aureus ATCC BAA42 incubated for 18 to 20 hrs followed by replating on tryptic soy agar plate and further incubated for 18 to 24 hrs by CLSI-based broth microdilution assay; type: functional; outline: as §2
Staphylococcus aureus [12] = experiment: Bactericidal activity against methicilline-resistant Staphylococcus aureus NRS384 USA300 incubated for 18 to 20 hrs followed by replating on tryptic soy agar plate and further incubated for 18 to 24 hrs by CLSI-based broth microdilution assay; type: functional; outline: as §2
Staphylococcus aureus [13] = experiment: Antibacterial activity against methicilline-resistant Staphylococcus aureus NRS385 USA500 after 18 to 20 hrs by CLSI-based broth microdilution assay; type: functional; outline: as §1
Staphylococcus aureus [14] = experiment: Antibacterial activity against methicilline-resistant Staphylococcus aureus NRS-119 after 18 to 20 hrs by CLSI-based broth microdilution assay; type: functional; outline: as §1
Streptococcus pneumoniae [15] = experiment: Bactericidal activity against methicillin-resistant Streptococcus pneumoniae ATCC 700677 incubated for 18 to 20 hrs followed by replating on tryptic soy agar plate and further incubated for 18 to 24 hrs by CLSI-based broth microdilution assay; type: functional; outline: as §2
Listeria monocytogenes [16] = experiment: Antibacterial activity against Listeria monocytogenes ATCC 19111 after 18 to 20 hrs by CLSI-based broth microdilution assay; type: functional
Staphylococcus aureus [17] = experiment: Bactericidal activity against methicilline-sensitive Staphylococcus aureus ATCC 6538 incubated for 18 to 20 hrs followed by replating on tryptic soy agar plate and further incubated for 18 to 24 hrs by CLSI-based broth microdilution assay; type: functional; outline: as §2
Staphylococcus aureus [18] = experiment: Antibacterial activity against methicilline-sensitive Staphylococcus aureus ATCC 6538 after 18 to 20 hrs by CLSI-based broth microdilution assay; type: functional; outline: as §1
Listeria monocytogenes [19] = experiment: Bactericidal activity against Listeria monocytogenes ATCC 19111 incubated for 18 to 20 hrs followed by replating on tryptic soy agar plate and further incubated for 18 to 24 hrs by CLSI-based broth microdilution assay; type: functional
Staphylococcus aureus [20] = experiment: Bactericidal activity against methicilline-resistant Staphylococcus aureus NRS-119 incubated for 18 to 20 hrs followed by replating on tryptic soy agar plate and further incubated for 18 to 24 hrs by CLSI-based broth microdilution assay; type: functional; outline: as §2
Staphylococcus aureus [21] = experiment: Antibacterial activity against Staphylococcus aureus ATCC BAA42 after 18 to 20 hrs by CLSI-based broth microdilution assay; type: functional; outline: as §1
Enterococcus faecium [22] = experiment: Antibacterial activity against vancomycin-resistant Enterococcus faecium ATCC 700221 after 18 to 20 hrs by CLSI-based broth microdilution assay; type: functional; outline: as §1
Staphylococcus aureus [23] = experiment: Antibacterial activity against methicilline-resistant Staphylococcus aureus NRS386 USA700 after 18 to 20 hrs by CLSI-based broth microdilution assay; type: functional; outline: as §1
Staphylococcus aureus [24] = experiment: Antibacterial activity against methicilline-resistant Staphylococcus aureus NRS384 USA300 after 18 to 20 hrs by CLSI-based broth microdilution assay; type: functional; outline: as §1
Staphylococcus aureus [25] = experiment: Antibacterial activity against vancomycin-resistant Staphylococcus aureus 12 after 18 to 20 hrs by CLSI-based broth microdilution assay; type: functional; outline: as §1
Staphylococcus aureus [26] = experiment: Bactericidal activity against vancomycin-resistant Staphylococcus aureus 10 incubated for 18 to 20 hrs followed by replating on tryptic soy agar plate and further incubated for 18 to 24 hrs by CLSI-based broth microdilution assay; type: functional; outline: as §2
Staphylococcus aureus [27] = experiment: Bactericidal activity against methicilline-resistant Staphylococcus aureus NRS123 USA400 incubated for 18 to 20 hrs followed by replating on tryptic soy agar plate and further incubated for 18 to 24 hrs by CLSI-based broth microdilution assay; type: functional; outline: as §2
[28] = system: Staphylococcus epidermidis; experiment: Bactericidal activity against methicillin-resistant Staphylococcus epidermidis NRS101 incubated for 18 to 20 hrs followed by replating on tryptic soy agar plate and further incubated for 18 to 24 hrs by CLSI-based broth microdilution assay; type: functional
Staphylococcus aureus [29] = experiment: Bactericidal activity against methicilline-resistant Staphylococcus aureus NRS385 USA500 incubated for 18 to 20 hrs followed by replating on tryptic soy agar plate and further incubated for 18 to 24 hrs by CLSI-based broth microdilution assay; type: functional; outline: as §2
[30] = Aqueous solubility of the compound in phosphate buffered saline assessed as concentration that produces no precipitate measured as OD at 540 nm; type: physicochemical
Escherichia coli [31] = experiment: Antibacterial activity against TolC-deficient Escherichia coli JW55031; type: functional
Acinetobacter baumannii [32] = experiment: Antibacterial activity against Acinetobacter baumannii ATCC 19606; type: functional; details: ATCC 19606 = CIP 70.34 = JCM 6841
Escherichia coli [33] = experiment: Bactericidal activity against Escherichia coli BW25113; type: functional
Pseudomonas aeruginosa [34] = experiment: Bactericidal activity against Pseudomonas aeruginosa ATCC 15442; type: functional
Klebsiella pneumoniae [35] = experiment: Antibacterial activity against Klebsiella pneumoniae BAA-1706; type: functional
Escherichia coli [36] = experiment: Antibacterial activity against Escherichia coli ATCC 25922; type: functional
Pseudomonas aeruginosa [37] = experiment: Bactericidal activity against Pseudomonas aeruginosa ATCC 27853; type: functional
Escherichia coli [38] = experiment: Antibacterial activity against Escherichia coli BW25113; type: functional
Klebsiella pneumoniae [39] = experiment: Bactericidal activity against Klebsiella pneumoniae BAA-1706; type: functional
Escherichia coli [40] = experiment: Bactericidal activity against TolC-deficient Escherichia coli JW55031; type: functional
Escherichia coli [41] = experiment: Bactericidal activity against Escherichia coli ATCC 25922; type: functional
Acinetobacter baumannii [42] = experiment: Bactericidal activity against Acinetobacter baumannii ATCC 19606; type: functional; details: ATCC 19606 = CIP 70.34 = JCM 6841
Pseudomonas aeruginosa [43] = experiment: Antibacterial activity against Pseudomonas aeruginosa ATCC 15442; type: functional
Pseudomonas aeruginosa [44] = experiment: Antibacterial activity against Pseudomonas aeruginosa ATCC 27853; type: functional

## C/C(=N\NC(=N)N)c1sc(-c2ccc(N3CCSC3)cc2)nc1C
Staphylococcus aureus [1]
  MIC: > 128 µg/mL

## C/C(=N\NC(=N)N)c1sc(-c2ccc(N3CCSCC3)cc2)nc1C
Staphylococcus aureus [1]
  MIC: 32 µg/mL (≈ 85.4 µM)

## C/C(=N\NC(=N)N)c1sc(-c2ccc(-n3ccnc3)cc2)nc1C
Staphylococcus aureus [1]
  MIC: 16 µg/mL (≈ 47.1 µM)

## C/C(=N\NC(=N)N)c1sc(-c2ccc(N3CCOCC3)cc2)nc1C
Staphylococcus aureus [1]
  MIC: > 128 µg/mL

## C/C(=N\NC(=N)N)c1sc(-c2ccc(N3CCN(C)CC3)cc2)nc1C
Staphylococcus aureus [1]
  MIC: 64 µg/mL (≈ 172 µM)

## C/C(=N\NC(=N)N)c1sc(-c2ccc(N3CCCCC3C)cc2)nc1C (centres undefined)
Staphylococcus aureus [1]
  MIC: 8 µg/mL (≈ 21.6 µM)

## C/C(=N\NC(=N)N)c1sc(-c2ccc(N3CC(O)C3)cc2)nc1C
Staphylococcus aureus [1]
  MIC: 64 µg/mL (≈ 186 µM)

## CC(=O)NC[C@H]1CN(c2ccc(N3CCOCC3)c(F)c2)C(=O)O1 [LINEZOLID]
[2]
  MIC: 0.5 µg/mL (≈ 1.48 µM)
Staphylococcus aureus [3]
  MIC: 1 µg/mL (≈ 2.96 µM)
Staphylococcus aureus [4]
  MBC: 16 µg/mL (≈ 47.4 µM)
Staphylococcus aureus [5]
  MIC: 1 µg/mL (≈ 2.96 µM)
Staphylococcus aureus [6]
  MIC: 1 µg/mL (≈ 2.96 µM)
Enterococcus faecalis
  MBC: 16 µg/mL (≈ 47.4 µM)
Enterococcus faecium [7]
  MBC: 16 µg/mL (≈ 47.4 µM)
Staphylococcus aureus [8]
  MBC: 64 µg/mL (≈ 190 µM)
Streptococcus pneumoniae [9]
  MBC: 32 µg/mL (≈ 94.9 µM)
Staphylococcus aureus [10]
  MBC: 64 µg/mL (≈ 190 µM)
Staphylococcus aureus [1]
  MIC: 1 µg/mL (≈ 2.96 µM)
Staphylococcus aureus [11]
  MBC: 16 µg/mL (≈ 47.4 µM)
Staphylococcus aureus [12]
  MBC: 32 µg/mL (≈ 94.9 µM)
Staphylococcus aureus [13]
  MIC: 1 µg/mL (≈ 2.96 µM)
Staphylococcus aureus [14]
  MIC: 64 µg/mL (≈ 190 µM)
Streptococcus pneumoniae [15]
  MBC: 16 µg/mL (≈ 47.4 µM)
Listeria monocytogenes [16]
  MIC: ≤ 0.5 µg/mL
Staphylococcus aureus [17]
  MBC: 16 µg/mL (≈ 47.4 µM)
Staphylococcus aureus [18]
  MIC: 1 µg/mL (≈ 2.96 µM)
Listeria monocytogenes [19]
  MBC: 32 µg/mL (≈ 94.9 µM)
Staphylococcus aureus [20]
  MBC: > 64 µg/mL
Staphylococcus aureus [21]
  MIC: 1 µg/mL (≈ 2.96 µM)
Enterococcus faecium [22]
  MIC: 1 µg/mL (≈ 2.96 µM)
Staphylococcus aureus [23]
  MIC: 1 µg/mL (≈ 2.96 µM)
Staphylococcus aureus [24]
  MIC: 1 µg/mL (≈ 2.96 µM)
Staphylococcus aureus [25]
  MIC: 1 µg/mL (≈ 2.96 µM)
Staphylococcus aureus [26]
  MBC: > 64 µg/mL
Staphylococcus aureus [27]
  MBC: 64 µg/mL (≈ 190 µM)
[28]
  MBC: 8 µg/mL (≈ 23.7 µM)
Staphylococcus aureus [29]
  MBC: 32 µg/mL (≈ 94.9 µM)

## C/C(=N\NC(=N)N)c1sc(-c2ccc(N3CCC(C)CC3)cc2)nc1C
Staphylococcus aureus [1]
  MIC: 16 µg/mL (≈ 43.2 µM)

## C/C(=N\NC(=N)N)c1sc(-c2ccc(C3CCCCC3)cc2)nc1C
[30]
  solubility kinetic: 2.7 µM (≈ 0.96 µg/mL)

## C/C(=N\NC(=N)N)c1sc(-c2ccc(N3CCC4CCCCC4C3)cc2)nc1C (centres undefined)
Staphylococcus aureus [1]
  MIC: > 128 µg/mL

## C/C(=N\NC(=N)N)c1sc(-c2ccc(N3CCCCCCC3)cc2)nc1C
Staphylococcus aureus [1]
  MIC: 128 µg/mL (≈ 333 µM)

## C/C(=N\NC(=N)N)c1sc(-c2ccc(N3CCCC3)cc2)nc1C
Staphylococcus aureus [1]
  MIC: 16 µg/mL (≈ 46.7 µM)

## C/C(=N\NC(=N)N)c1sc(-c2ccc(N3CCCCCC3)cc2)nc1C
Staphylococcus aureus [1]
  MIC: > 128 µg/mL

## C/C(=N\NC(=N)N)c1sc(-c2ccc(N3CCC(Br)CC3)cc2)nc1C
Staphylococcus aureus [1]
  MIC: 8 µg/mL (≈ 18.4 µM)

## C/C(=N\NC(=N)N)c1sc(-c2ccc(N3CCC3)cc2)nc1C
Staphylococcus aureus [1]
  MIC: > 128 µg/mL

## GENTAMICIN
Escherichia coli [31]
  MIC: < 0.5 µg/mL
Acinetobacter baumannii [32]
  MIC: 32 µg/mL
Escherichia coli [33]
  MBC: < 0.5 µg/mL
Pseudomonas aeruginosa [34]
  MBC: 2 µg/mL
Klebsiella pneumoniae [35]
  MIC: 4 µg/mL
Escherichia coli [36]
  MIC: 1 µg/mL
Pseudomonas aeruginosa [37]
  MBC: 4 µg/mL
Escherichia coli [38]
  MIC: < 0.5 µg/mL
Klebsiella pneumoniae [39]
  MBC: 4 µg/mL
Escherichia coli [40]
  MBC: < 0.5 µg/mL
Escherichia coli [41]
  MBC: 1 µg/mL
Acinetobacter baumannii [42]
  MBC: 32 µg/mL
Pseudomonas aeruginosa [43]
  MIC: 2 µg/mL
Pseudomonas aeruginosa [44]
  MIC: 2 µg/mL

— ChEMBL document CHEMBL4406834, “Phenylthiazoles with nitrogenous side chain: An approach to overcome molecular obesity” (Eur J Med Chem, 2019)
